{
  "source": "paper PMC2532710",
  "about": "(Nucleic Acids Research, 2008)",
  "key": {"linear dsDNA": {"system": "linear dsDNA", "settings": "cited from earlier work"}, "flayed duplex molecule": {"system": "flayed duplex molecule", "assay": "2-AP fluorescence quenching, flayed duplex", "format": "binding", "outline": "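Substrates were annealed from oligos (boiled 5 min, slow-cooled), gel-purified on native 12% PAGE and quantified spectrophotometrically. After ≥10 min equilibration, emission was read at 330–430 nm (excitation 315 nm). Adenine-substituted spectra were subtracted, and fold decrease at 370 nm was taken versus no peptide.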"}, "Holliday junction": {"system": "Holliday junction", "assay": "2-AP titration Kd, Holliday junction", "format": "binding", "settings": "Kd ratio, n = 1", "outline": "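Each substrate carried 2-AP at strand 4, position 2 and was used at 0.1 μM in 20 mM Tris-HCl pH 7.8, 25 mM NaCl, 1 mM EDTA, 1.6% DMSO at 24°C. Peptide dimer added in 2-fold steps from 0.003125 μM, 3 min each. Excitation 315 nm, emission 330–430 nm. Adenine background subtracted, 365–375 nm averaged. Fc fitted by least squares to pooled 2–3 dilution series. Value given as Kd relative to HJ Kd.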"}},
  "data": [
    {"substance": "(WRWYCR)2 (disulfide)", "values": [
      {"measurement": "interaction with linear dsDNA", "setting": "linear dsDNA", "result": "not with linear dsDNA"},
      {"measurement": "binding to dsDNA", "setting": "linear dsDNA; high concentrations", "result": "binds to dsDNA nonspecifically at high concentrations"},
      {"measurement": "fold decrease in 2-AP fluorescence at 370 nm", "setting": "flayed duplex molecule; Flayed-1AP1 (central base), 1.6 μM dimer, 8:1", "result": 1.3, "unit": "fold"},
      {"measurement": "fold decrease in 2-AP fluorescence at 370 nm", "setting": "flayed duplex molecule; Flayed-4AP1 (central base), 0.8 μM dimer, 4:1", "result": 1.2, "unit": "fold"},
      {"measurement": "2-AP quenching", "setting": "flayed duplex molecule; Flayed-4AP1, 4AP2 and 4AP3, compared with leading strand fork", "result": "even less sensitive to quenching"},
      {"measurement": "fold decrease in 2-AP fluorescence at 370 nm", "setting": "flayed duplex molecule; Flayed-4AP2 (central base), 0.05 μM dimer, 0.25:1", "result": 1.0, "unit": "fold"},
      {"measurement": "fold decrease in 2-AP fluorescence at 370 nm", "setting": "flayed duplex molecule; Flayed-4AP2 (central base), 0.8 μM dimer, 4:1", "result": 1.3, "unit": "fold"},
      {"measurement": "fold decrease in 2-AP fluorescence at 370 nm", "setting": "flayed duplex molecule; Flayed-4AP3, 0.05 μM dimer, 0.25:1", "result": 1.0, "unit": "fold"},
      {"measurement": "fold decrease in 2-AP fluorescence at 370 nm", "setting": "flayed duplex molecule; Flayed-4AP3, 0.8 μM dimer, 4:1", "result": 1.2, "unit": "fold"},
      {"measurement": "fold decrease in 2-AP fluorescence at 370 nm", "setting": "flayed duplex molecule; Flayed-4AP3, 1.6 μM dimer, 8:1", "result": 1.3, "unit": "fold"},
      {"measurement": "fold decrease in 2-AP fluorescence at 370 nm", "setting": "flayed duplex molecule; Flayed-4AP4, 0.05 μM dimer, 0.25:1", "result": 1.0, "unit": "fold"},
      {"measurement": "fold decrease in 2-AP fluorescence at 370 nm", "setting": "flayed duplex molecule; Flayed-4AP4, 0.2 μM dimer, 1:1", "result": 1.0, "unit": "fold"},
      {"measurement": "fold decrease in 2-AP fluorescence at 370 nm", "setting": "flayed duplex molecule; Flayed-4AP4, 1.6 μM dimer, 8:1", "result": 1.2, "unit": "fold"},
      {"measurement": "2-AP quenching", "setting": "flayed duplex molecule; Flayed-4AP4 and Flayed-1AP1", "result": "only weakly quenched"},
      {"measurement": "Fold reduced versus HJ", "setting": "Holliday junction", "result": 1}
    ]}
  ]
}
